Results reported in ChEMBL document CHEMBL4270548, “Discovery of a potent glucokinase activator with a favorable liver and pancreas distribution pattern for the treatment of type 2 diabetes mellitus” (Eur J Med Chem, 2018).
≈ marks a conversion by molar mass, not a printed value. Calls of active or inactive are those of the source. No cut-off for these calls is given here.

Key:
[1] = molecular target: T1, Hexokinase-4 (Homo sapiens) (UniProt P35557); assay: Activation of human glucokinase assessed as conversion of D-glucose to D-glucose-6-phosphate at 10 uM preincubated for 10 mins followed by 5 mM glucose addition measured for 5 mins at 30 secs time interval by G6PDH/NADP coupled assay relative to control
T1 sequence (whole entry): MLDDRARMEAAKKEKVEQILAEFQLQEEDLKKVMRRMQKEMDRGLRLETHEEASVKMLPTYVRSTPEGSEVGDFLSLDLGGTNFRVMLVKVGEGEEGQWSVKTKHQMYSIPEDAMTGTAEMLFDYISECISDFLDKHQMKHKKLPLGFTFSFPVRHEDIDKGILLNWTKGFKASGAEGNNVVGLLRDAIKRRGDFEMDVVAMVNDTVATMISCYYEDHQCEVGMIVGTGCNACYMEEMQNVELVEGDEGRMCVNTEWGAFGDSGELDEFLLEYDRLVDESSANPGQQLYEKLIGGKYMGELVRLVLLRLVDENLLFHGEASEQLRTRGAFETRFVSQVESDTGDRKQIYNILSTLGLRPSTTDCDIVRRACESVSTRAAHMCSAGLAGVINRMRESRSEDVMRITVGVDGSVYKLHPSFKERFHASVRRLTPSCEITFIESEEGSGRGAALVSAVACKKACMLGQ
Procedure, shortened: (§1)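 Human GK in 25 mM HEPES pH 7.1, 25 mM KCl, 2 mM MgCl2, 1 mM NADP, 1 mM DTT, 2 U/mL G6PDH and 5 mM D-glucose. Compound at 10 µM preincubated 10 min at room temperature. Started with 20 mM ATP (added stock). A340 read every 30 s for 5 min, slope from the first 3 min. Fold over DMSO, or relative scale (DMSO 0, 10 µM reference activator 1). Mean ± SEM, n = 3.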

[2] = molecular target: T1, Hexokinase-4 (Homo sapiens); assay: Activation of human glucokinase assessed as conversion of D-glucose to D-glucose-6-phosphate at 10 uM preincubated for 10 mins […] measured for 5 mins at 30 secs time interval by G6PDH/NADP coupled assay relative to RO0281675; procedure, shortened: as §1
hERG (KCNH2) = hERG (KCNH2) (Homo sapiens, UniProt Q12809); assay: Inhibition of [3H]-dofetilide binding to human ERG expressed in HEK293 cell membranes at 30 uM after 1 hr by scintillation proximity assay relative to control; conditions: HEK293 cell membranes that express hERG, probe [3H]-dofetilide
Procedure, shortened: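 hERG-HEK293 membranes with 10 nM final [3H]-dofetilide and poly-L-lysine SPA beads in 50 mM Tris-Cl, 1.0 mM MgCl2, 10 mM KCl, pH 7.4. Shaken 1 h, beads settled 3 h, then scintillation counting. Normalized to DMSO (0%) and E-4031 (100% inhibition). Single-point at 30 µM, mean ± SEM, n = 3.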

[3] = Aqueous solubility of the compound in phosphate buffered saline at pH 7.4 at 8 to 2000 uM by nephelometric method; assay type: physicochemical
Procedure, shortened: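 Compound serial dilutions (8 µM–2 mM, before addition to buffer) transferred into PBS pH 7.4 (5 µL into 95 µL). Solubility read by nephelometry. Only wells with blank below mean blank + 2SD were used.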

Mus musculus [4] = assay: Antidiabetic activity in C57BL/6J mouse assessed as reduction in blood glucose AUC (0 to 120 mins) at 30 mg/kg, po dosed 30 minutes prior to glucose challenge by OGTT relative to control; assay type: functional; set-up: scale not given: the % may be the effect or the level left
Procedure, shortened: (§2)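 Fasted male C57BL/6J or ob/ob mice (8 weeks, n = 8/group) dosed orally in 0.5% methylcellulose 15 or 30 min before a 2 g/kg oral glucose load. Tail vein glucose measured by glucometer at −15 or −30, 0, 20, 40, 60, 90 and 120 min. Incremental glucose AUC0-120 min compared with vehicle. Mean ± SEM, Dunnett's test.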

[5] = Cmax in mouse at 30 mg/kg, po administered as single dose by LC/MS/MS analysis; conditions: in vivo
Mus musculus [6] = assay: Antidiabetic activity in po dosed C57BL/6J mouse assessed as reduction in blood glucose level administered 15 mins prior to glucose challenge measured up to 120 mins post dose by OGTT; assay type: functional, organism-based; procedure, shortened: as §2
Mus musculus [7] = assay: Antidiabetic activity in po dosed ob/ob mouse assessed as reduction in blood glucose level administered for 15 to 30 mins prior to glucose challenge measured up to 120 mins post dose by OGTT; assay type: functional, organism-based; procedure, shortened: as §2
Mus musculus [8] = assay: Antidiabetic activity in ob/ob mouse assessed as reduction in plasma glucose level at 10 to 30 mg/kg, po bid administered for 14 days measured at post last dose by glucometric method; assay type: functional, organism-based
Procedure, shortened: (§3)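 Male ob/ob mice (9 weeks) dosed orally twice daily for 4 weeks, vehicle 0.5% MC. Plasma glucose measured by portable glucometer at 2 and 4 weeks. Liver TG assessed at the end of treatment. Mean ± SEM (n = 10), Dunnett's test versus vehicle.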

Mus musculus [9] = assay: Antidiabetic activity in ob/ob mouse assessed as reduction in plasma glucose level at 10 to 30 mg/kg, po bid administered for 28 days measured at post last dose by glucometric method; assay type: functional, organism-based; procedure, shortened: as §3
Mus musculus [10] = assay: Antidiabetic activity in po dosed C57BL/6J mouse assessed as reduction in blood glucose level administered for 15 to 30 mins prior to glucose challenge measured up to 120 mins post dose by OGTT; assay type: functional, organism-based; procedure, shortened: as §2
Mus musculus [11] = assay: Antidiabetic activity in C57BL/6J mouse assessed as increase in insulin secretion at 100 mg/kg, po measured up to 60 mins by ELISA; assay type: functional, organism-based
Procedure, shortened: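 Male C57BL/6J mice (8 weeks) fasted 2 h, then dosed orally at time 0 (n = 8/group). Tail vein insulin measured at 0, 30 and 60 min by ultra-sensitive mouse insulin ELISA. Mean ± SEM, Dunnett's test.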

Chain of hERG (KCNH2) (Q12809 whole entry): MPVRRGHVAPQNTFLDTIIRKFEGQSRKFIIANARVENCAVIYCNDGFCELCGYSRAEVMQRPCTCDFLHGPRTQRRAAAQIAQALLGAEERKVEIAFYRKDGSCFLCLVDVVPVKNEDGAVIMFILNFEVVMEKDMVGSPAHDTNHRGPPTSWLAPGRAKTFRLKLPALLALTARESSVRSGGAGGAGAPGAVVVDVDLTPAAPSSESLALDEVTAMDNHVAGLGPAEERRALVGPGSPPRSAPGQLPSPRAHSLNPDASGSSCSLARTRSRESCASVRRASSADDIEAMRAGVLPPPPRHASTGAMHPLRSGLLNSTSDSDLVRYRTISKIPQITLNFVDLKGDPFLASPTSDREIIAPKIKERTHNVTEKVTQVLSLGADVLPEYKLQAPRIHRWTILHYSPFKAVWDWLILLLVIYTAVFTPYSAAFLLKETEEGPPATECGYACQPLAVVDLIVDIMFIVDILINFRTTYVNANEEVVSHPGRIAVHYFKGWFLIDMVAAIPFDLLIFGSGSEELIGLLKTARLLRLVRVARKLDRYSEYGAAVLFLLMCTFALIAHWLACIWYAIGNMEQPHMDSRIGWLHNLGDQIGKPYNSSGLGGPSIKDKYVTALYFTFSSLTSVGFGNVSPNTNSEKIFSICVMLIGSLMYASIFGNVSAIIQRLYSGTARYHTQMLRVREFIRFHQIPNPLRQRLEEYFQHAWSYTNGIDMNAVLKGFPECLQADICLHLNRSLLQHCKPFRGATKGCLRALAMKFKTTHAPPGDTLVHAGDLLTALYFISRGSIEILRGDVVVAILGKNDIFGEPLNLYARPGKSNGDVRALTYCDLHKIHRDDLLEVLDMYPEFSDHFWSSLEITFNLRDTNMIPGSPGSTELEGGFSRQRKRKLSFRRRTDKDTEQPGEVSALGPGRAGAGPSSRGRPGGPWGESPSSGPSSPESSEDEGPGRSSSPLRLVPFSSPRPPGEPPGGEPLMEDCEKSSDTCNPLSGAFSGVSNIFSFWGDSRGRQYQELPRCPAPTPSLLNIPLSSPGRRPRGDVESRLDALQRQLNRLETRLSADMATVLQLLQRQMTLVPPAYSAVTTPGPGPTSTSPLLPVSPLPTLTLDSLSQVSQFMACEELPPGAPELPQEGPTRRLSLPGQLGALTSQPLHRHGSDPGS

| fold change (FC) [1] | fold change (FC) [2] | solubility kinetic [3] [µM] | Structure (SMILES) | inhibition at 1 h, 30 µM (hERG (KCNH2)) [%] | also measured |
| --- | --- | --- | --- | --- | --- |
| 6.21 | 0.46 |  | Cc1sc(C2CCCN2C(=O)CNS(C)(=O)=O)cc1C(=O)Nc1ncc(Cl)s1 (stereo unspecified) | 16 |  |
| 4.31 | 0.428 | 1.95 (≈ 0.887 µg/mL) | Cc1sc(-c2ccccc2C(=O)NCCN(C)C)cc1C(=O)Nc1nc2c(s1)CCC2 |  |  |
| 8.35 | 0.718 |  | Cc1sc(C2CCCN2C(=O)CN(C)CC(=O)O)cc1C(=O)Nc1ncc(Cl)s1.Cl (stereo unspecified) | 11 | Activity (Mus musculus [4]): 82% |
| 6.81 | 0.598 | 3.91 (≈ 1.61 µg/mL) | Cc1sc(C2CCCN2C(=O)CN(C)C)cc1C(=O)Nc1ncc(Cl)s1 (stereo unspecified) |  |  |
| 6.86 | 0.61 |  | Cc1sc(C2CCCN2C(=O)CN(C)CCCC(=O)O)cc1C(=O)Nc1ncc(F)s1 (stereo unspecified) | 78 |  |
| 6.23 | 0.699 | 1.95 (≈ 0.748 µg/mL) | Cc1sc(-c2ccccc2C(N)=O)cc1C(=O)Nc1nc2c(s1)CCC2 |  | Cmax [5]: < 1 µM |
| 3.24 | 0.168 |  | Cc1sc(C2CCCN2C(=O)CN(C)S(C)(=O)=O)cc1C(=O)Nc1ncc(Cl)s1 (stereo unspecified) |  |  |
| 2.56 | 0.187 | 3.91 (≈ 1.78 µg/mL) | Cc1sc(-c2ccccc2C(=O)NCCC(N)=O)cc1C(=O)Nc1nc2c(s1)CCC2 |  |  |
| 2.53 | 0.187 | 7.81 (≈ 2.93 µg/mL) | CC(=O)N1CCCC1c1cc(C(=O)Nc2nc3c(s2)CCC3)c(C)s1 (stereo unspecified) |  |  |
| 4.75 | 0.438 |  | Cc1sc(C2CCCN2C(=O)CNCC(=O)O)cc1C(=O)Nc1ncc(Cl)s1 (stereo unspecified) | 28 |  |
| 1.13 | 0.017 | 0.98 (≈ 0.382 µg/mL) | CC(=O)N1CCCCC1c1cc(C(=O)Nc2nc3c(s2)CCC3)c(C)s1 (stereo unspecified) |  |  |
| 10.4 | 0.65 | 7.81 | Cc1sc([C@@H]2CCCN2C(=O)CN(C)C)cc1C(=O)Nc1ncc(Cl)s1.Cl | 101 | Activity (Mus musculus [6]): Active; Cmax [5]: > 9 µM |
| 0.84 | -0.019 | 31.3 (≈ 15 µg/mL) | Cc1sc(-c2ccccc2C(=O)NCCc2nnn[nH]2)cc1C(=O)Nc1nc2c(s1)CCC2 |  |  |
| 3.46 | 0.274 | 0.98 (≈ 0.396 µg/mL) | Cc1sc(C2CCCN2C(=O)CCN)cc1C(=O)Nc1nc2c(s1)CCC2 (stereo unspecified) |  |  |
| 2.86 | 0.175 | 15.6 (≈ 5.69 µg/mL) | Cc1sc(C2CCCN2C(=O)CCN)cc1C(=O)Nc1nccs1 (stereo unspecified) |  |  |
| 6.95 | 0.619 |  | Cc1sc(C2CCCN2C(=O)CN(C)CCCCC(=O)O)cc1C(=O)Nc1ncc(F)s1 (stereo unspecified) | 77 |  |
| 8.8 | 0.832 |  | Cc1sc([C@@H]2CCCN2C(=O)[C@H](C)N(C)CC(=O)O)cc1C(=O)Nc1ncc(F)s1 | 4 |  |
| 2.96 | 0.235 | 0.98 (≈ 0.354 µg/mL) | Cc1sc(N2CCCCC2=O)cc1C(=O)Nc1nc2c(s1)CCC2 |  |  |
| 7.26 | 0.686 |  | Cc1sc([C@@H]2CCCN2C(=O)CN(C)CCC(=O)O)cc1C(=O)Nc1ncc(F)s1 | 49 |  |
| 4.99 | 0.381 | 1.95 | Cc1sc([C@H]2CCCN2C(=O)CN(C)C)cc1C(=O)Nc1ncc(Cl)s1.Cl |  |  |
| 2.41 | 0.168 | 3.91 (≈ 1.36 µg/mL) | Cc1sc(N2CCCC2=O)cc1C(=O)Nc1nc2c(s1)CCC2 |  |  |
| 2.57 | 0.118 |  | CC(=O)N(C)CC(=O)N1CCCC1c1cc(C(=O)Nc2ncc(Cl)s2)c(C)s1 (stereo unspecified) |  |  |
| 3.89 | 0.373 | 0.98 (≈ 0.419 µg/mL) | Cc1sc(-c2ccccc2C(=O)NCCO)cc1C(=O)Nc1nc2c(s1)CCC2 |  |  |
|  |  |  | CCN(CC(=O)O)CC(=O)N1CCC[C@H]1c1cc(C(=O)Nc2ncc(F)s2)c(C)s1 [listing 1 of 2 here] | -1 |  |
| 5.32 | 0.395 |  | CC(=O)NCC(=O)N1CCCC1c1cc(C(=O)Nc2ncc(Cl)s2)c(C)s1 (stereo unspecified) | 3 |  |
| 3.67 | 0.293 | 7.81 (≈ 2.74 µg/mL) | Cc1sc(C2CCCN2C(=O)CN)cc1C(=O)Nc1nccs1 (stereo unspecified) |  |  |
| 4.7 | 0.38 | 7.81 (≈ 2.96 µg/mL) | Cc1sc(C2CCCN2C(=O)CN(C)C)cc1C(=O)Nc1nccs1 (stereo unspecified) |  |  |
| 8.6 | 0.87 |  | CCN(CC(=O)O)CC(=O)N1CCC[C@H]1c1cc(C(=O)Nc2ncc(F)s2)c(C)s1 [listing 2 of 2 here] |  | Activity (Mus musculus [7]): Dose-dependent effect; Activity (Mus musculus [8]): Active; Activity (Mus musculus [9]): Active; Activity (Mus musculus [10]): Dose-dependent effect; Activity (Mus musculus [11]): Active |
| 4.89 | 0.466 |  | Cc1sc(C2CCCN2C(=O)CN(C)CCC(=O)O)cc1C(=O)Nc1ncc(F)s1.Cl (stereo unspecified) | 17 | Activity (Mus musculus [4]): 47% |
| 6.92 | 0.71 |  | Cc1sc(C2CCCN2C(=O)CN(C)CC(=O)O)cc1C(=O)Nc1ncc(F)s1 (stereo unspecified) | -6 |  |
